Experimental data reported in ChEMBL document CHEMBL1151257, “Cytotoxic furanosesterterpenes from a marine sponge Psammocinia sp” (J Nat Prod, 2004).
Converted amounts (≈) assume the structure as drawn.

Tests used:
A549 = experiment: Cytotoxicity against human A549 cells; assay type: functional; details: read-out: ED50 (the source's name)
SK-OV-3 = experiment: Cytotoxicity against human SKOV3 cells; assay type: functional; details: read-out: ED50 (the source's name)
SK-MEL-2 = experiment: Cytotoxicity against human SK-MEL-2 cells; assay type: functional; details: read-out: ED50 (the source's name)
XF498 = experiment: Cytotoxicity against human XF498 cells; assay type: functional; details: read-out: ED50 (the source's name)
HCT-15 = experiment: Cytotoxicity against human HCT15 cells; assay type: functional; details: read-out: ED50 (the source's name)
Simian virus 40 [1] = experiment: Inhibition of SV40 DNA replication in human HeLa cells at 125 uM; assay type: functional; details: Betapolyomavirus macacae
How it was run: (§1)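 SV40 DNA replication reaction run at 37 °C for 2 h; replication quantified as acid-insoluble radioactivity.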

[2] = Inhibition of DNA polymerase alpha
How it was run: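 DNA polymerase α reaction incubated at 37 °C for 30 min; activity read as acid-insoluble radioactivity.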

Simian virus 40 [3] = experiment: Inhibition of SV 40 DNA replication in human HeLa cells at 250 uM; assay type: functional; details: Betapolyomavirus macacae; how it was run: as §1
Simian virus 40 [4] = experiment: Inhibition of SV 40 DNA replication in human HeLa cells at 500 uM; assay type: functional; details: Betapolyomavirus macacae; how it was run: as §1

Structure (SMILES)	EC50 (A549) [µg/mL]	EC50 (SK-OV-3) [µg/mL]	EC50 (SK-MEL-2) [µg/mL]	EC50 (XF498) [µg/mL]	EC50 (HCT-15) [µg/mL]	inhibition at 125 µM (Simian virus 40 [1]) [%]	IC50 [2] [µM]	inhibition at 250 µM (Simian virus 40 [3]) [%]	inhibition at 500 µM (Simian virus 40 [4]) [%]
CC1=C(O)/C(=C/[C@H](C)CC/C=C(/C)CCC/C(C)=C\CCc2ccoc2)OC1=O	> 30	14.1 (≈ 35.4 µM)	14.4 (≈ 36.1 µM)	20.3 (≈ 50.9 µM)	16 (≈ 40.1 µM)				
CC1=C(O)/C(=C/[C@H](C)CC/C=C(/C)CC/C=C(\C)CCCc2ccoc2)OC1=O	10.5 (≈ 26.3 µM)	7.5 (≈ 18.8 µM)	5.8 (≈ 14.6 µM)	8.7 (≈ 21.8 µM)	11 (≈ 27.6 µM)	30	5	60	100
CC1=C(O)/C(=C/[C@H](C)CCC/C(C)=C/CC/C(C)=C/CCc2ccoc2)OC1=O	24.1 (≈ 60.5 µM)	18.6 (≈ 46.7 µM)	19 (≈ 47.7 µM)	22.1 (≈ 55.5 µM)	23.5 (≈ 59 µM)				
COc1cccc2c1C(=O)c1c(O)c3c(c(O)c1C2=O)C[C@@](O)(C(=O)CO)C[C@@H]3O[C@H]1C[C@H](N)[C@H](O)[C@H](C)O1 [DOXORUBICIN]	0.03 (≈ 0.0552 µM)	0.15 (≈ 0.276 µM)	0.05 (≈ 0.092 µM)	0.15 (≈ 0.276 µM)	0.12 (≈ 0.221 µM)				
CC1=C(O)[C@@H](C/C(C)=C/C=C/C(C)CCC/C(C)=C/CCc2ccoc2)OC1=O (some centres undefined) [ISOPALINURIN]	> 30	16.5 (≈ 41.4 µM)	10.7 (≈ 26.8 µM)	10 (≈ 25.1 µM)	> 30				
CC1=C(O)[C@@H](C/C(C)=C/CCC(C)/C=C/C=C(\C)CCCc2ccoc2)OC1=O (some centres undefined) [PALINURIN]	5.2 (≈ 13 µM)	10.2 (≈ 25.6 µM)	4.4 (≈ 11 µM)	5.1 (≈ 12.8 µM)	5.4 (≈ 13.5 µM)				
CC1=C/C(=C/[C@H](C)CCC(=O)/C(C)=C/CC/C(C)=C/CCc2ccoc2)OC1=O [PSAMMOCININ A1]	> 30	> 30	7.5 (≈ 18.9 µM)	28.1 (≈ 70.9 µM)	20.5 (≈ 51.7 µM)				
CC1=C/C(=C/[C@H](C)CCC(=O)C(C)CCC/C(C)=C/CCc2ccoc2)OC1=O (some centres undefined) [PSAMMOCININ A2]	7.5 (≈ 18.8 µM)	12.3 (≈ 30.9 µM)	4.8 (≈ 12 µM)	10.5 (≈ 26.3 µM)	11.7 (≈ 29.4 µM)				
COC1C=C(CC/C=C(\C)CC/C=C(\C)CCCC(C)/C=C2\OC(=O)C(C)=C2O)C(OC)O1 (centres undefined) [PSAMMOCININ B]	8.2 (≈ 17.8 µM)	12.6 (≈ 27.4 µM)	7.5 (≈ 16.3 µM)	7.8 (≈ 16.9 µM)	19.2 (≈ 41.7 µM)				
